Rtt109 Vps75: inhibitors of C. albicans Rtt109/Vps75 HAT, primary screen, biochemical, ThioGlo CoA-SH fluorescence, plate reader; Histone acetyltransferase RTT109 (Candida albicans (strain SC5314 / ATCC MYA-2876)), …; purified Rtt109/Vps75, 4 h; inhibition, % at 34.9 µM; hit rate 0.16% among 330,000; AID 540336, 2011;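 active = inhibition of at least 50% in every replicate; inconclusive = best replicate reaches 50% inhibition but some replicates fall short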
Target sequence (Q5AAJ8 whole entry, looked up): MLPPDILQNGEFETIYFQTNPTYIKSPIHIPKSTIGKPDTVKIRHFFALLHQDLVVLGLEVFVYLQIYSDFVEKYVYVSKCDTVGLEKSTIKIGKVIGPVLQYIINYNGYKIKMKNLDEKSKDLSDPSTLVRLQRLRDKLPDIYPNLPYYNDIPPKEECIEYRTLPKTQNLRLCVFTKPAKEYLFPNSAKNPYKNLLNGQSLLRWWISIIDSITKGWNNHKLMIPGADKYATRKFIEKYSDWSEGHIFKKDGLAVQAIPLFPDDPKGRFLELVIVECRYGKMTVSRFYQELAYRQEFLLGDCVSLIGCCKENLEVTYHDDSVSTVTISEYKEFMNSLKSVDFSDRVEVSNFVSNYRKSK
PglD DTNB: C. jejuni PglD acetyltransferase inhibitors, primary screen, biochemical, DTNB colorimetric, single point; hit rate 0.098% among 360,000; purified PglD enzyme, DTNB colorimetric CoA detection; inhibition, % at 12.5 µM; AID 602405, 2012; UDP-N-acetylbacillosamine N-acetyltransferase PglD (Campylobacter jejuni); in the data active = inhibition above about 16%, passing the limit was not always enough; inconclusive = no clear call, values can overlap the other calls
CSC inhib: cancer stem cell viability inhibitors, primary screen, luminescence; cancer stem cell-like cells viability; inhibition, % at 7.5 µM; hit rate 1.1% among 300,000; AID 2717, 2010; in the data active = inhibition above about 75%; inconclusive = no clear call, values can overlap the other calls; tested in HMLE shEcad cells
FN deposit inh: inhibitors of fibronectin matrix deposition, primary screen, AH1F cells, Alexa488-fibronectin fluorescence, plate reader; AH1F fibroblasts, overnight; inhibition, % at 12.6 µM; hit rate 0.086% among 350,000; AID 743247, 2014;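 active = mean inhibition across replicates of 30% or more, regardless of how many single replicates reach that level; inconclusive = mean under 30% yet at least half of replicates reach 30%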;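 note: positive control wells lacked labelled fibronectin entirely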
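Material: AH1F fibroblast monolayer depositing Alexa488-labelled fibronectin into matrix | Input: 10000 AH1F cells/well | Medium: DMEM plus 2% serum, read in PBS | Reagent: Alexa488-fibronectin, 24 nM final in well | Compound dosing: One dose per compound, pinned | Schedule: 1 h adhesion, overnight exposure | Measured by: Fluorescence at 485 nm excitation, 525 nm emission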
SKKanGAS inh: S. pyogenes SKKanGAS growth inhibitors in kanamycin, primary screen, streptokinase expression inhibitor project, SKKanGAS strain, BacTiter-Glo luminescence. hit rate 1.3% among 300,000. inhibition, % at 7.5 µM. 6 h. AID 1662, 2009;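 active = mean replicate score, as percent of positive control median, at least 50; inconclusive = mean below 50 but one replicate at or above 50; inactive = mean and every replicate below 50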;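 note: strain carries kanamycin resistance gene driven by streptokinase promoter and grows in 40 µg/ml kanamycin; loss of luminescence reflects streptokinase promoter inhibition or plain growth inhibition; 0% = median of DMSO wells and 100% = positive control at its reference dose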
PfHsp90 yeast 2: growth inhibition of PfHsp90-expressing yeast, primary screen, antimalarial PfHsp90 inhibitor project, S. cerevisiae, BacTiter-Glo luminescence, single point, set 2 | hit rate 0.32% among 310,000 | inhibition, % at 9.4 µM | AID 504621, 2011 | BacTiter-Glo ATP, 48 h; yeast lacking PDR1 and PDR3 efflux regulators;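 active = every replicate shows inhibition above about 80%, whatever the replicate mean, limit read from the data; inconclusive = mean inhibition reaches the set limit but some replicate falls short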;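 note: 0% = DMSO neutral controls and 100% = 20 µM radicicol positive controls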
* hit, by the source's call; ? = inconclusive; . = not tested or not shown. Most compounds without a hit are left out; they make up all but 1.7% or so of the library.

SMILES	Rtt109 Vps75	PglD DTNB	CSC inhib	FN deposit inh	SKKanGAS inh	PfHsp90 yeast 2
Cc1cc(NC(=O)CCS(=O)(=O)c2nc(-c3ccccc3)cc(C(F)(F)F)n2)no1	2.3	5.7	35.5	.	.	-9.0
CCc1cc2cccc(C)c2nc1SCC(=O)c1ccc(NC(C)=O)cc1	-1.0	-0.5	120.7*	.	-12.6	-14.7
O=C(C[C@@H]1C=C[C@@H](NC(=O)c2cccc(F)c2)[C@@H](CO)O1)NCCN1CCCC1	.	0.7	.	-5.0	.	.
O=C(Nc1ccccc1)N1CCCCN2[C@H](CO)[C@H](c3ccc(-c4ccccc4)cc3)[C@@H]2C1	.	1.6	.	.	.	.
O=C(C[C@H]1CC[C@@H]2[C@H](COC[C@@H](O)CN2S(=O)(=O)c2ccc(Oc3ccccc3)cc2)O1)Nc1ccccc1	.	0.8	.	16.5	.	.
C/C(=N\NC(=O)c1c(Cl)c(C)nn1C)c1cccc(NC(=O)c2cccc(F)c2)c1	10.9	5.1	3.3	.	55.4*	-9.3
COc1cc(-c2nc3ccccn3c2NCc2ccccc2)ccc1SC1CCCCC1	-10.7	-0.6	21.5	.	28.4	8.0
C[C@H](CO)N1C[C@H](C)[C@H](CN(C)C(=O)Nc2cccc3ccccc23)Oc2ccc(NC(=O)C3CCCCC3)cc2CC1=O	.	-1.7	.	-0.5	.	.
O=c1cc(N2CCCCC2)c(-c2ccccc2)nn1Cc1ccccc1Cl	29.1	-8.3	-5.6	.	43.1	6.0
Cc1nc2sccn2c(=O)c1CCN1CCC(=C(c2ccc(F)cc2)c2ccc(F)cc2)CC1	32.3	-3.9	79.3*	-1.7	-1.5	3.9
COc1ccc(NC(=O)N(C)C[C@@H]2Oc3cc(C#CCN(C)C)ccc3S(=O)(=O)N([C@@H](C)CO)C[C@H]2C)cc1	.	-0.6	.	-46.1	.	.
CC(=O)Nc1ccc(-c2csc(NC(=O)Cc3ccccc3F)n2)cc1	4.9	-0.2	90.0*	-8.0	3.1	-36.4
COc1ccc(-c2nc3ccccn3c2NC2CCCCC2)cc1SC1CCCCC1	11.3	-3.7	-28.8	-1.0	82.6*	29.2
CCCC(=O)NC(C)C(c1cccs1)N1CCN(C)CC1 (centres undefined)	-2.4	1.4	.	.	-7.2	13.1
CO[C@H]1CN(C)C(=O)c2ccc(NS(=O)(=O)c3cn(C)cn3)cc2OC[C@@H](C)N(C)C[C@H]1C	.	-1.2	.	-2.6	.	.
NC(=O)c1ccc(N=Cc2ccc([N+](=O)[O-])s2)cc1	1.4	.	25.5	-2.4	.	104.4*
O=C(Nc1nc2ccccc2[nH]1)c1ccccc1F	-2.4	5.4	123.6*	.	80.3*	74.7
Cc1cccc(COC(=O)CCCNC(=O)c2ccc(Cl)cc2)c1	-7.0	-4.0	-2.5	-2.8	.	93.4*
CO[C@@H]1CN(C)C(=O)c2cc(NS(C)(=O)=O)ccc2OC[C@H](C)N(CC2CCOCC2)C[C@H]1C	.	.	.	-3.7	.	.
O=C(N/N=C/c1cc(Cl)cc(Cl)c1O)c1ccncc1	-8.3	7.7	9.3	-0.9	87.5*	-58.3
CCc1ccccc1NC(=O)c1cccc(Oc2ccc([N+](=O)[O-])cc2Cl)c1	20.5	.	.	6.8	11.5	92.3*
CCOC(=O)c1csc(Nc2nc3ccc(F)cc3s2)n1	-5.1	3.0	33.6	7.3	52.7*	-47.9
COc1ccc(C2c3ccc4ccccc4c3Oc3ncn(CCN4CCOCC4)c(=N)c32)cc1OC (centres undefined)	28.7	.	.	30.2*	-1.9	14.0
Cc1cc(C)cc(NS(=O)(=O)c2ccc3c(c2)c(=O)n(C)c(=O)n3C)c1	.	.	101.5*	.	3.8	-60.3
C[C@@H]1CCCCO[C@@H](CN(C)C(=O)c2ccccc2)[C@H](C)CN([C@H](C)CO)C(=O)c2cc(N(C)C)ccc2O1	.	0.2	.	.	.	.
SMILES	Rtt109 Vps75	PglD DTNB	CSC inhib	FN deposit inh	SKKanGAS inh	PfHsp90 yeast 2
CSc1cnn(Cc2ccccc2)c(=O)c1SCc1ccccc1	-7.0	.	23.0	-4.9	67.6*	-15.5
COc1ccc(-c2noc(CNS(=O)(=O)c3ccc(NC(C)=O)cc3)n2)cc1	17.0	1.7	-2.6	2.3	8.6	-4.1
O=C1CCC(/C=C/c2ccccc2)=NN1Cc1ccccc1Cl	4.4	.	-6.3	.	-15.5	.
COc1ccc(-n2c(SCC(=O)Nc3ccccc3)nc(O)cc2=O)cc1	-13.6	-1.3	-6.5	-6.5	49.6*	17.4
O=C(N[C@H]1CC[C@H](CCNS(=O)(=O)c2ccc(F)cc2)O[C@H]1CO)c1ccccn1	.	2.3	.	.	.	.
O=C(c1ccncc1)N1C[C@H]2[C@@H](c3ccccc31)[C@@H](CO)N2C(=O)Nc1cccc(F)c1	.	-2.5	.	.	.	.
Cc1c(/C=N/NC(=O)c2ccccc2O)c2ccccn2c1C(=O)c1ccc(F)cc1	-3.0	.	0.1	6.7	29.3	-4.8
O=C(Nc1ccc(-c2nnc3n2CCCCC3)cc1)c1cc2ccccc2o1	-1.5	.	-4.6	1.4	-4.4	8.6
CC(C)C(=O)N[C@H]1CCC2C3CC=C4C[C@@H](O)CC[C@]4(C)C3CC[C@@]21C (some centres undefined)	1.5	0.7	-12.3	1.9	.	16.5
O=C1c2ccccc2C(=O)c2c1oc(C(F)(F)F)c2C(=O)c1ccccc1	-1.5	.	116.8*	.	106.0*	-84.9
CCOC(=O)c1cc(CC)sc1NC(=O)c1ccc(N2C(=O)CCC2=O)cc1	.	6.0	12.0	.	55.0*	-4.0
Cc1noc(C)c1S(=O)(=O)N(C)C[C@@H]1Oc2ccc(NC(=O)NC3CCCCC3)cc2CC(=O)N([C@@H](C)CO)C[C@@H]1C	.	-0.5	.	1.1	.	.
COc1ccc(NC(=O)N2CCCCN3[C@H](CO)[C@H](c4ccc(-c5ccccc5F)cc4)[C@@H]3C2)cc1	.	0.6	.	9.4	.	.
COc1ccc2cc3c(N)nn(C(=O)C4CCC(C(C)(C)C)CC4)c3nc2c1 (centres undefined)	1.8	0.5	59.3	-2.1	93.4*	-22.7
CCN1C/C(=C/c2ccc(N3CCOCC3)cc2)C(=O)/C(=C/c2ccc(N3CCOCC3)cc2)C1	-0.9	.	103.5*	-1.1	0.5	3.5
C[n+]1c(/C=C/c2ccc(O)cc2)ccc2ccccc21	1.6	11.8	4.8	1.2	9.9	4.4
CSc1nnc(NC(=O)c2nc(S(=O)(=O)Cc3ccccc3F)ncc2Cl)s1	24.5	6.7	?	-0.7	6.9	9.1
O=C(c1ccc(C#CC2(O)CCCCC2)cc1)N1CCN(Cc2ccccc2)CC1	2.7	-5.4	-5.0	.	3.7	20.5
CCN1CCN(CCCNC(=O)c2ccc3c(c2)NC(=O)/C(=C\c2cccc(C)c2)S3)CC1	-27.0	0.9	121.1*	10.7	-6.1	-62.9
CCOc1ccc(Br)cc1C1=NN(C(C)=O)C(c2ccc([N+](=O)[O-])s2)O1 (centres undefined)	1.6	-3.8	.	5.5	8.5	107.6*
c1ccc(-c2nnnc3ccccc23)cc1	-2.5	0.2	.	4.0	0.1	-19.2

Screening results (PubChem)
